NTR1 ag = agonists of human NTR1, primary screen, imaging, U2OS cells, beta-arrestin-GFP, high content; NTR1-U2OS beta-arrestin-GFP spot imaging, agonist mode; activation, % at 20 µM; 330,000 compounds, 0.17% hits; AID 493036, 2011;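 active means activation at or above 40% of the spot to cytoplasm intensity ratio, with at least 20 cells analyzed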
OX1R antag-1 = OX1R (HCRTR1) antagonists, primary screen, fluorescence, CHO/OX1R cells, Fluo-8 calcium, orexin A. 330,000 compounds, 0.43% hits. Fluo-8 calcium fluorescence. Orexin/Hypocretin receptor type 1 (Homo sapiens), O43613. AID 434989, 2010. inhibition, % at 5 µM;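 active means inhibition above its plate's threshold, mean inhibition of all tested compounds on the plate plus 3 SD, cut at about 37% in these data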
Target sequence (O43613 whole entry, looked up): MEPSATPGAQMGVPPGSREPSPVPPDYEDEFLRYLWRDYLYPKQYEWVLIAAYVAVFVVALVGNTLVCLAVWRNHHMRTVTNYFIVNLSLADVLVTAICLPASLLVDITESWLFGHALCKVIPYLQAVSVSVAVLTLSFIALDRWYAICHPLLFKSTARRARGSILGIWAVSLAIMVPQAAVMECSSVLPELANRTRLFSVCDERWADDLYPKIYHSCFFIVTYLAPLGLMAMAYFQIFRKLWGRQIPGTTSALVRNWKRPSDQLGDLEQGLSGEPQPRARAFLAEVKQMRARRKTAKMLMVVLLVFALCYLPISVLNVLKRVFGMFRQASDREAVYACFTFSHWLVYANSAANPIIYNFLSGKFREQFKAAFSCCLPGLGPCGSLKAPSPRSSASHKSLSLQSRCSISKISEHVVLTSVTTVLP
CHO parental Ca = ATP-evoked calcium signal inhibitors, parental CHO, primary screen, counter-screen for OX1R antagonist project, cell-based, fluorescence, Fluo-8 calcium dye; parental CHO-K1, ATP-induced calcium, Fluo-8 fluorescence; inhibition, % at 5.6 µM; 330,000 compounds, 0.63% hits; AID 463079, 2010;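 active means inhibition above that plate's mean sample inhibition plus 3 SD, cut at about 26% in these data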
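material = parental CHO cells | also added = ATP as calcium-mobilizing challenge | dosing = single point at 5.6 µM | detection = intracellular calcium via Fluo-8 no-wash fluorescent dye | read-out = % inhibition | benchmarks = low control ATP plus DMSO, high control DMSO only | repeats = one well per compound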
OX1R antag-2 = antagonists of human orexin 1 receptor (OX1R). inhibition, % at 6.6 µM. OX1R-expressing cells, FRET antagonist read-out. Orexin/Hypocretin receptor type 1 (Homo sapiens), O43613. 330,000 compounds, 1.8% hits. AID 485270, 2010; in the data active means inhibition mostly above about 38%, no sharp cut-off; inactive means mostly below about 40%
TAAR1 antagonist = human TAAR1 antagonists, primary screen, Fluo-8 calcium fluorescence, CHO RD-HGA16 cells | Trace amine-associated receptor 1 (Homo sapiens), Q96RJ0 | antagonist | inhibition, % at 3 µM | 360,000 compounds, 1.5% hits | AID 624466, 2012;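 active means inhibition above a per-plate cutoff, the mean inhibition of test compounds on that plate plus 3 SD, cut at about 49% in these data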
Target sequence (Q96RJ0 whole entry, looked up): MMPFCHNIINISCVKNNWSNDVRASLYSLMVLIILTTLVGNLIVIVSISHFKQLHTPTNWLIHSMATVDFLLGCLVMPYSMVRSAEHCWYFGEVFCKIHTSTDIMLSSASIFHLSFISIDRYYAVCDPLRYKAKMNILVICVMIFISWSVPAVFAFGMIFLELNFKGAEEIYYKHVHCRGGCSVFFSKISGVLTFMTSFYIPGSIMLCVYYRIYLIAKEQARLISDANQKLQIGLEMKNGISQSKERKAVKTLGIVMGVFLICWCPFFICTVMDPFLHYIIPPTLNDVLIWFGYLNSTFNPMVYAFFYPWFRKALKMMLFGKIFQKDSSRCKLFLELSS
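Test system: CHO RD-HGA16 cells bearing hTAAR1 | Reagent: β-PEA, EC80 | Compound dosing: 3 µM, single point | Schedule: Dye loading 75 min at 37 °C, then 30 min room temperature | Signal: Calcium fluorescence with Fluo-8 | Evaluation: Percent inhibition of PEA-evoked calcium signal, max/basal emission ratio | Control set: DMSO-only wells and EC80 β-PEA-stimulated wells | Repeats: Singlicate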
TAAR1 ag = human TAAR1 agonists, primary screen, Fluo-8 calcium fluorescence, CHO RD-HGA16 cells; vehicle wells 0%, saturating PEA agonist 100%; 360,000 compounds, 0.99% hits; Trace amine-associated receptor 1 (Homo sapiens), Q96RJ0; activation, % at 3 µM;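 active means activation above the mean activation of all test compounds in the run plus 3 SD, cut at about 38% in these data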
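Repeats: no replicates (n 1) | Material: CHO-derived RD-HGA16 cells with stable Gα16 and human TAAR1 | Technique: Kinetic Fluo-8 calcium fluorescence | Schedule: 17-24 h seeding, 75 min 37 °C dye, 30 min RT | Evaluation: % activation from peak over basal fluorescence ratio, DMSO-to-PEA scaled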
nonsel antag count = nonselective antagonists in TAAR1 counter-screen cells, counter-screen for hTAAR1 antagonist project, cell-based, fluorescence, calcium | counterscreen cell line, antagonist mode | 2,400 compounds, 77% hits | inhibition, % at 3 µM | AID 651780, 2012 | shares compounds with TAAR1 antagonist; in the data active means inhibition above about 22%;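 further: CHO-Ga16 host cells stimulated with ATP at an EC80 level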
TAAR1 antag conf = human TAAR1 antagonists, retest of hits, confirmation, cell-based, fluorescence; AID 651785, 2012; 2,400 compounds, 40% hits; inhibition, % at 3 µM; shares compounds with TAAR1 antagonist; TAAR1-expressing cells, fluorescence antagonist read-out; in the data active means inhibition above about 49%;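 further: CHO-Ga16 host cells challenged with agonist PEA near its EC80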
Ga16 ag counter = calcium activation in Ga16-expressing cells, counter-screen for TAAR1 antagonist project, cell-based, fluorescence; agonist counterscreen; 2,400 compounds, 18% hits; AID 651953, 2012; shares compounds with TAAR1 antagonist; activation, % at 3 µM; in the data active means activation above about 12%
TAAR1 ag counter = TAAR1 activation by candidate antagonists – cell-based, fluorescence, counter-screen for TAAR1 antagonist project; shares compounds with TAAR1 antagonist; hTAAR1 cell line, agonist mode; activation, % at 3 µM; 2,400 compounds, 2% hits; in the data active means activation above about 37%;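 further: CHO cells stably expressing TAAR1 with calcium dye readout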
Of the large screens only hits and unclear results are named; the others gave an inactive call (follow-up assays come after a bar, where shown); ! = not confirmed by another sample. The list is not random: actives were taken first. Their share in the collection is about 4%.

N#Cc1ccc2nc(-c3ccc(CN4CCC(n5cc(-c6ccccc6)[nH]c5=O)CC4)cc3)c(-c3ccccc3)nc2c1	none (no result: NTR1 ag, OX1R antag-1, CHO parental Ca, OX1R antag-2)
O=C(O)COc1ccc(/C=C2/SC(=S)N(Cc3ccccc3)C2=O)cc1	none
CCOC(=O)C1=C(CC)Nc2ccccc2N=C1NC(=O)c1oc2ccccc2c1C	TAAR1 antagonist 74 | nonsel antag count 27 | TAAR1 antag conf 53 | Ga16 ag counter inactive | TAAR1 ag counter inactive
O=C(COc1ccc(-c2ccccc2)cc1)N/N=C/c1cc(O)ccc1Br	TAAR1 antagonist 53 | nonsel antag count 22 | TAAR1 antag conf inactive | Ga16 ag counter inactive | TAAR1 ag counter inactive
COc1cccc(/C=C2\SC(=S)N(CCCC(=O)N3CCCCC3CCO)C2=O)c1 (stereo unspecified)	TAAR1 antagonist 54.7 | nonsel antag count 28.6 | TAAR1 antag conf inactive | Ga16 ag counter 11.6 | TAAR1 ag counter inactive
COc1ccc(NC(=O)c2cc(=O)[nH]c(=O)[nH]2)cc1S(=O)(=O)Nc1ccccc1Cl	none
O=C(C[C@H]1C/C=C\CC[C@H](Cc2ccc(F)cc2)C(=O)O[C@@H](c2ccccc2)CNC1=O)N[C@@H](CO)Cc1ccccc1	TAAR1 antagonist 59.2 | nonsel antag count 34.8 | TAAR1 antag conf 48.7 | Ga16 ag counter inactive | TAAR1 ag counter inactive
C/C(=N\Nc1cc(-c2ccccc2)nc(-c2ccccc2)n1)c1ccc(O)c(C)c1	none
O=C(CSc1ccc(Cl)cc1)N1CCN(c2ccc(Cl)cc2[N+](=O)[O-])CC1	TAAR1 antagonist 67.2 | nonsel antag count 25.2 | TAAR1 antag conf inactive | Ga16 ag counter inactive | TAAR1 ag counter inactive
C=CCNc1nc(N)c(C(=C(C#N)C#N)c2ccc(Br)cc2)s1	TAAR1 antagonist 68 | nonsel antag count 27 | TAAR1 antag conf 62 | Ga16 ag counter inactive | TAAR1 ag counter inactive
CCCCNc1c(-c2ccc(-c3cccc(Cl)c3)cc2)nc2ccccn12	TAAR1 antagonist 65! | nonsel antag count 31 | TAAR1 antag conf inactive | Ga16 ag counter 19 | TAAR1 ag counter inactive
CN(C)c1ccc(Nc2nc(N)c3ccccc3n2)cc1	none
COc1ccccc1NCC(O)COc1ccc(C(C)(C)C)cc1 (stereo unspecified)	none
CN(c1ccccc1)S(=O)(=O)c1cccc(NC(=O)C2=NNC(=O)CC2)c1	none
O=C(CSc1ccc(-c2cccs2)nn1)Nc1ccccc1	none
CC(=O)c1ccc(OCC(=O)Nc2ccc3c(c2)CCC3)cc1	TAAR1 antagonist 84 | nonsel antag count inactive | TAAR1 antag conf inactive | Ga16 ag counter inactive | TAAR1 ag counter inactive
O=C(NCCCCc1ccccc1)c1cccc(NC(=O)C2CCCC2)c1	TAAR1 antagonist 64 (no result: NTR1 ag, OX1R antag-1, CHO parental Ca, OX1R antag-2) | nonsel antag count 25 | TAAR1 antag conf inactive | Ga16 ag counter inactive | TAAR1 ag counter inactive
c1ccc(-c2nc(SCc3nc4ccccc4[nH]3)c3oc4ccccc4c3n2)cc1	TAAR1 antagonist 54 | nonsel antag count inactive | TAAR1 antag conf inactive | Ga16 ag counter inactive | TAAR1 ag counter inactive
COc1cc(C)cc(OC)c1OCC(=O)Nc1cc(C)on1	TAAR1 antagonist 88 | nonsel antag count inactive | TAAR1 antag conf inactive | Ga16 ag counter inactive | TAAR1 ag counter inactive
O=C(/C=C/c1ccccc1)Nc1cccc(C(=O)NCCCc2ccccc2)c1	TAAR1 antagonist 77 (no result: NTR1 ag, OX1R antag-1, CHO parental Ca, OX1R antag-2) | nonsel antag count 35 | TAAR1 antag conf 50 | Ga16 ag counter inactive | TAAR1 ag counter inactive
COc1ccc(NC(=O)N(C)[C@H]2C[C@H]3c4[nH]c5c(-c6ccccc6)cccc5c4CCN3C(=O)[C@H]2[C@H](C)O)cc1	TAAR1 antagonist 69 (no result: NTR1 ag, OX1R antag-1, CHO parental Ca, OX1R antag-2) | nonsel antag count 41 | TAAR1 antag conf 53 | Ga16 ag counter inactive | TAAR1 ag counter inactive
CCn1c2ccccc2c2cc(NC(=O)c3coc(=O)c(Br)c3)ccc21	TAAR1 antagonist 105 | nonsel antag count inactive | TAAR1 antag conf inactive | Ga16 ag counter inactive | TAAR1 ag counter inactive
Cc1ccc(S(=O)(=O)N2CCCCC2C(=O)Nc2nncs2)cc1 (stereo unspecified)	none
Cc1ccc(C)c(S(=O)(=O)N2CCN(C(=O)Cc3sc(C)nc3-c3ccc(F)cc3)CC2)c1	TAAR1 antagonist 59 (no result: NTR1 ag, OX1R antag-1, CHO parental Ca, OX1R antag-2) | nonsel antag count 23 | TAAR1 antag conf inactive | Ga16 ag counter inactive | TAAR1 ag counter inactive
COCCOC(=O)c1c(C)n(C)c2ccc(OC(=O)c3ccccc3OC)cc12	TAAR1 antagonist 53 | nonsel antag count 26 | TAAR1 antag conf inactive | Ga16 ag counter inactive | TAAR1 ag counter inactive
O=C(NCCc1cccs1)C1CC(c2ccccc2F)=NO1 (stereo unspecified)	TAAR1 antagonist 74.2 | nonsel antag count inactive | TAAR1 antag conf 81.0 | Ga16 ag counter inactive | TAAR1 ag counter 68.0
O=C(N[C@H](C(=O)N1CCC[C@H]1C(=O)NC1CCCC1)c1ccccc1)c1ccccc1	none (no result: NTR1 ag, OX1R antag-1, CHO parental Ca, OX1R antag-2)
COc1cccc(CN2CC(C(=O)NCc3cnn(C)c3)CCC2=O)c1 (stereo unspecified)	none
Cc1ccc(S(=O)(=O)c2c[nH]c3cc4c(cc3c2=O)OCO4)cc1	none
O=C(CSc1nc2ccccc2s1)N1c2ccccc2Sc2ccc(C(F)(F)F)cc21	none
CCOC(=O)[C@@H]1CSCCS(=O)(=O)N1C(=O)[C@H](Cc1ccccc1)NC(=O)OC(C)(C)C	none (no result: NTR1 ag, OX1R antag-1, CHO parental Ca, OX1R antag-2)

Bioassay records from PubChem.
